Assay [1] addresses E3 ubiquitin-protein ligase Mdm2 (Homo sapiens, UniProt Q00987). Kind of assay: Inhibition of MDM2-p53 interaction (unknown origin) by ELISA. Summed up:
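MDM2–p53 ELISA protein–protein binding assay; IC50 values were determined in follow-up concentration–response testing.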
Background: ELISA stands for enzyme-linked immunosorbent assay.

Assay [2] has as its target T1, E3 ubiquitin-protein ligase Mdm2/Cellular tumor antigen p53/Protein Mdm4 (Homo sapiens) (UniProt P04637+Q00987+O15151). The experiment in a line: Inhibition of MDM2/MDMX-p53 interaction in human A2780 CP70 cells expressing p53 mutant gene assessed as induction of p21 protein expression at 0.2 to 5 uM after 4 hrs by western blot analysis. The format is cell-based. A digest of the protocol:
(§1)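 Cell lines with defined MDM2 and p53 status were exposed to increasing compound concentrations for 4 h. p53 pathway activation (p53 and the p53-dependent proteins) was then detected by Western blotting of cell extracts.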
A general note: Immunoblotting shows a protein as a band on a membrane.

The target of assay [3] is T1, E3 ubiquitin-protein ligase Mdm2/Cellular tumor antigen p53/Protein Mdm4 (Homo sapiens). Kind of assay: Inhibition of MDM2/MDMX-p53 interaction in human SJSA-1 cells expressing amplified MDM2 and wild-type p53 assessed as induction of p53 protein expression at 5 uM after 4 hrs by western blot analysis. It is filed as cell-based. A digest of the protocol: as §1
Assay [4] shares this target. The experiment in a line: Inhibition of MDM2/MDMX-p53 interaction in human A2780 CP70 cells expressing p53 mutant gene assessed as induction of MDM2 protein expression at 0.2 to 5 uM after 4 hrs by western blot analysis. It is filed as cell-based. Summed up: as §1
Assay [5] shares this target. Kind of assay: Inhibition of MDM2/MDMX-p53 interaction in human A2780 cells expressing wild-type p53 assessed as induction of MDM2 protein expression at 0.2 to 5 uM after 4 hrs by western blot analysis. The format is cell-based. Summed up: as §1
For assay [6] the target is unchanged. The experiment in a line: Inhibition of MDM2/MDMX-p53 interaction in human A2780 CP70 cells expressing p53 mutant gene assessed as induction of p53 protein expression at 0.2 to 5 uM after 4 hrs by western blot analysis. The format is cell-based. A digest of the protocol:
as §1

Assay [7] shares this target. The experiment in a line: Inhibition of MDM2/MDMX-p53 interaction in human A2780 cells expressing wild-type p53 assessed as induction of p53 protein expression at 0.2 to 5 uM after 4 hrs by western blot analysis. It is filed as cell-based. Summed up: as §1
Assay [8] shares this target. Kind of assay: Inhibition of MDM2/MDMX-p53 interaction in human A2780 cells expressing wild-type p53 assessed as induction of p21 protein expression at 0.2 to 5 uM after 4 hrs by western blot analysis. It is filed as cell-based. Summed up:
as §1

The target is the same in assay [9]. Kind of assay: Inhibition of MDM2/MDMX-p53 interaction in human SJSA-1 cells expressing amplified MDM2 and wild-type p53 assessed as induction of MDM2 protein expression at 5 uM after 4 hrs by western blot analysis. It is filed as cell-based. Summed up: as §1
For assay [10] the target is unchanged. Kind of assay: Inhibition of MDM2/MDMX-p53 interaction in human SJSA-1 cells expressing amplified MDM2 and wild-type p53 assessed as induction of p21 protein expression at 5 uM after 4 hrs by western blot analysis. It is filed as cell-based. Summed up: as §1

Our source for the inhibition and IC50 values is ChEMBL document CHEMBL3217694, “Diaryl- and triaryl-pyrrole derivatives: inhibitors of the MDM2-p53 and MDMX-p53 protein-protein interactions†Electronic supplementary information (ESI) available: Experimental details for compound synthesis, analytical data for all compounds and intermediates. Details for the biological …” (Medchemcomm, 2013).

Activity calls are given as the source filed them. The rule behind the calls is not given here.

T1 sequence (O15151 whole entry, looked up): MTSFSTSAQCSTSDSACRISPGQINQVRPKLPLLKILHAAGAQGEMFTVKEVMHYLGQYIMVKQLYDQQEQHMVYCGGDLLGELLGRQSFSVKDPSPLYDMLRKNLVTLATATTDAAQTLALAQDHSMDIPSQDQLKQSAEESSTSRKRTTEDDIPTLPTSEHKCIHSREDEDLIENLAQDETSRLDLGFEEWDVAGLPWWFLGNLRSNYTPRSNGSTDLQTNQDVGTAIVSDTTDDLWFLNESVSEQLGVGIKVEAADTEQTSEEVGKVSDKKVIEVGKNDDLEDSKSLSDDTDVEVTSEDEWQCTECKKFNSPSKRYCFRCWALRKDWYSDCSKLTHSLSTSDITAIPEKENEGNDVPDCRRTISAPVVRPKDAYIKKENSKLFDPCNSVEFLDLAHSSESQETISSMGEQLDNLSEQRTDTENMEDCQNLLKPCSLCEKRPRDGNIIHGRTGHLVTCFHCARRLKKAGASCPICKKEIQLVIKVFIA
T1 sequence (P04637 whole entry, looked up): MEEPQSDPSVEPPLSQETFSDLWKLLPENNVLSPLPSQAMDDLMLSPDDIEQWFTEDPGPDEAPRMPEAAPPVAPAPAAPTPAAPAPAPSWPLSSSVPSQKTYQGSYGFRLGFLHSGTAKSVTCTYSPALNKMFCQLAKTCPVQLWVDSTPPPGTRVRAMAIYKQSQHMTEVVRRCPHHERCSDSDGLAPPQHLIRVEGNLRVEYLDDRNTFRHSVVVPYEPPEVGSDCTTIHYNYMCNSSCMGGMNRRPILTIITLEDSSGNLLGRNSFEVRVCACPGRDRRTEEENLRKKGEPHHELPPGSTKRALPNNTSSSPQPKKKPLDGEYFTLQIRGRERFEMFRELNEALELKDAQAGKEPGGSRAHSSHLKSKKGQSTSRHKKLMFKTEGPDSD
T1 sequence (Q00987 whole entry, looked up): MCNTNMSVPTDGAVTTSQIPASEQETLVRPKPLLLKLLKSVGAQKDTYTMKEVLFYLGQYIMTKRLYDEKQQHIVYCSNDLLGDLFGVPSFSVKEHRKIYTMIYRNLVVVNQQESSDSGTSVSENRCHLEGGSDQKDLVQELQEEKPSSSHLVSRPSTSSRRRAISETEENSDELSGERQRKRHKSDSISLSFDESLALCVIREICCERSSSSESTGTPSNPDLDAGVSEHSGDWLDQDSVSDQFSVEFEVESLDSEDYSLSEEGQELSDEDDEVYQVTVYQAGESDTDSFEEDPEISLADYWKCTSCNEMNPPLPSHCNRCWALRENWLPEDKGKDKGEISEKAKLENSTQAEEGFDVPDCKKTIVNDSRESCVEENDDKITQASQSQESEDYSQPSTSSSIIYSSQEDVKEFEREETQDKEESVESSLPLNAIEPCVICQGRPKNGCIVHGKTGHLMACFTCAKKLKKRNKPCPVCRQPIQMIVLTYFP

On to `CC(C)(C)c1cc(C=C2C(=O)NC(=S)NC2=O)c(-c2ccccc2)n1-c1ccc(Cl)cc1`, for which the inhibition entry in [1] was “Dose-dependent effect”.
As for `CCN1C(=O)C(=Cc2cc(-c3ccccc3)n(-c3ccc(Cl)cc3)c2-c2ccccc2)C(=O)N(CC)C1=S`, in assay [1], the inhibition result was “Dose-dependent effect”.
For the molecule `O=C1NC(=S)NC(=O)C1=Cc1cc(C2CC2)n(-c2ccc(Cl)cc2)c1-c1ccccc1`, the inhibition entry in [1] was “Dose-dependent effect”.
On the same count and under the same terms, for `CC(C)(C)c1ccc(-n2c(-c3ccccc3)cc(C=C3C(=O)NC(=O)NC3=O)c2-c2ccccc2)cc1` the value was “Dose-dependent effect”; for `COc1ccc(-n2c(-c3ccccc3)cc(C=C3C(=O)NC(=O)NC3=O)c2-c2ccccc2)cc1`, “Dose-dependent effect”.
Consider `O=C1NC(=S)N(c2ccccc2)C(=O)/C1=C/c1cc(-c2ccccc2)n(-c2ccc(Cl)cc2)c1-c1ccccc1`, for which the inhibition entry in assay [2], in [4], in assay [6] and in [7] was “inactive” throughout. Also, in assay [1], the inhibition result was “Dose-dependent effect”. The inhibition result in assay [3], in [5], in assay [8], in assay [9] and in assay [10] was “Active” in each case.
Take `N#Cc1ccc(-n2c(-c3ccccc3)cc(C=C3C(=O)NC(=O)NC3=O)c2-c2ccccc2)cc1`: the inhibition result in assay [1] is “Dose-dependent effect”.
With `O=C1NC(=O)C(=Cc2cc(-c3ccccc3)n(-c3ccc(Br)cc3)c2-c2ccccc2)C(=O)N1`, the inhibition entry in assay [1] is “Dose-dependent effect”.
Regarding `Cc1ccc(-n2c(C)cc(C=C3C(=O)NC(=S)NC3=O)c2C)cc1`, in [1], the inhibition entry was “Dose-dependent effect”.
On the same count and under the same terms, for `N#Cc1ccc(-n2c(-c3ccccc3)cc(C=C3C(=O)NC(=S)NC3=O)c2-c2ccccc2)cc1` the value was “Dose-dependent effect”; for `O=C1NC(=O)C(=Cc2cc(-c3ccccc3)n(-c3ccc([N+](=O)[O-])cc3)c2-c2ccccc2)C(=O)N1`, “Dose-dependent effect”; for `CC(C)(C)c1cc(C=C2C(=O)NC(=S)NC2=O)c(-c2ccccc2)n1-c1ccc(Br)cc1`, “Dose-dependent effect”.
For `CN1C(=O)C(=Cc2cc(-c3ccccc3)n(-c3ccc(Cl)cc3)c2-c2ccccc2)C(=O)N(C)C1=S`, the IC50 result in [1] is recorded as “ND(Insoluble)”.
Consider `Cc1ccc(N2C(=O)/C(=C\c3cc(-c4ccccc4)n(-c4ccc(Cl)cc4)c3-c3ccccc3)C(=O)N(c3ccccc3)C2=S)cc1C`, for which the inhibition result in [1] was “Dose-dependent effect”.
The same measure, in the same setting: next, `O=C(O)/C=C/c1cc(-c2ccccc2)n(-c2ccc(Cl)cc2)c1-c1ccccc1`: “Dose-dependent effect”; `CCN1C(=O)C(=Cc2cc(-c3ccccc3)n(-c3ccc(Br)cc3)c2-c2ccccc2)C(=O)N(CC)C1=S`: “Dose-dependent effect”; `O=C1NC(=S)NC(=O)C1=Cc1cc(-c2ccccc2)n(-c2ccc(Br)cc2)c1C1CC1`: “Dose-dependent effect”.
For the molecule `Cc1cc(C=C2C(=O)NC(=S)NC2=O)c(C)n1-c1sc2c(c1C#N)CCCC2`, the inhibition result in [2], in assay [4], in assay [5], in assay [6], in assay [7] and in assay [8] was “inactive” in each case. Further, the inhibition entry in assay [3], in assay [9] and in assay [10] was “Active” in each case.
For `NC(=O)C(=Cc1cc(-c2ccccc2)n(-c2ccc(Cl)cc2)c1-c1ccccc1)C(N)=O`, the inhibition result in [1] is “Dose-dependent effect”.
Still for that read-out and setting: for `Cc1cc(C=C2C(=O)N(c3ccccc3)C(=S)N(c3ccccc3)C2=O)c(C)n1-c1ccc(Br)cc1` the value was “Dose-dependent effect”.
On the same count and under the same terms, for `Cc1ccc(-n2c(C)cc(/C=C3\C(=O)NC(=S)N(c4ccccc4)C3=O)c2C)cc1` the value was “Dose-dependent effect”.
The same measure, in the same setting: next, `OCC(=Cc1cc(-c2ccccc2)n(-c2ccc(Cl)cc2)c1-c1ccccc1)CO`: “Dose-dependent effect”; `O=C1NC(=S)N(c2cccc(Cl)c2)C(=O)/C1=C/c1cc(-c2ccccc2)n(-c2ccc(Cl)cc2)c1-c1ccccc1`: “Dose-dependent effect”.
Turning to `CCOC(=O)c1ccc(-n2c(-c3ccccc3)cc(C=C3C(=O)NC(=S)NC3=O)c2-c2ccccc2)cc1`, in assay [1], the inhibition result is “Dose-dependent effect”.
On the same count and under the same terms, next, `O=C1NC(=S)NC(=O)C1=Cc1cc(-c2ccccc2)n(-c2ccc([N+](=O)[O-])cc2)c1-c1ccccc1`: “Dose-dependent effect”.
Regarding `O=C1NC(=O)C(=Cc2cc(-c3ccccc3)n(-c3ccc(Cl)cc3)c2-c2ccccc2)C(=O)N1`, in assay [1], the inhibition result is “Dose-dependent effect”.
Regarding `CNC(=O)C(=Cc1cc(-c2ccccc2)n(-c2ccc(Cl)cc2)c1-c1ccccc1)C(=O)NC`, the inhibition result in [1] is “Dose-dependent effect”.
For `Cc1cc(/C=C2\C(=O)NC(=S)N(c3ccccc3)C2=O)c(C)n1-c1ccc(Cl)cc1`, in assay [1], the inhibition result is “Dose-dependent effect”.
On the same count and under the same terms, next, `CC1(C)OC(=O)C(=Cc2cc(-c3ccccc3)n(-c3ccc(Br)cc3)c2-c2ccccc2)C(=O)O1`: “Dose-dependent effect”.
The same measure, in the same setting: next, `CC1(C)OC(=O)C(Cc2cc(-c3ccccc3)n(-c3ccc(Br)cc3)c2-c2ccccc2)C(=O)O1`: “Dose-dependent effect”; `O=C(NCCO)C(=Cc1cc(-c2ccccc2)n(-c2ccc(Cl)cc2)c1-c1ccccc1)C(=O)NCCO`: “Dose-dependent effect”.
In the case of `CCN1C(=O)C(=Cc2cc(-c3ccccc3)n(-c3ccc(Br)cc3)c2-c2ccccc2)C(=O)N(CC)C1=O`, the inhibition entry in assay [1] was “Dose-dependent effect”.
On the same count and under the same terms, next, `COC(=O)C(=Cc1cc(-c2ccccc2)n(-c2ccc(Cl)cc2)c1-c1ccccc1)C(=O)OC`: “Dose-dependent effect”; `Cc1cc(C=C2C(=O)NC(=S)NC2=O)c(C)n1-c1ccc(Cl)cc1`: “Dose-dependent effect”.
On the same count and under the same terms, next, `O=C1NC(=S)NC(=O)C1=Cc1cc(-c2ccccc2)n(-c2ccc(Cl)cc2)c1C1CC1`: “Dose-dependent effect”; `O=C1NC(=S)NC(=O)C1=Cc1cc(C2CC2)n(-c2ccc(Br)cc2)c1-c1ccccc1`: “Dose-dependent effect”.
Turning to `O=C1NC(=S)NC(=O)C1=Cc1cc(-c2ccccc2)n(-c2ccc(Cl)cc2)c1-c1ccccc1`, the inhibition result in assay [2], in assay [4], in assay [6] and in [7] was “inactive” in each case. The inhibition entry in assay [1] is “Dose-dependent effect”. Also, the inhibition result in assay [3], in assay [5], in assay [8], in [9] and in assay [10] was “Active” each time.
